# Data reported in ChEMBL document CHEMBL1148578, “Synthesis and biological evaluation of 6-(alkyn-1-yl)furo[2,3-d]pyrimidin-2(3H)-one base and nucleoside derivatives” (J Med Chem, 2006).
# Experiments:
# Human alphaherpesvirus 3 [1] = assay: Antiviral activity against Varicella-Zoster virus YS strain; assay type: functional, organism-based; details: Human alphaherpesvirus 3, YS
# Human alphaherpesvirus 3 [2] = assay: Antiviral activity against Varicella-Zoster virus 07/1 strain; assay type: functional, organism-based; details: Human alphaherpesvirus 3, 07/1
# Summary of the method: (§1)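 HEL cell monolayers were infected with VZV (TK⁻ strains YS/R and 07/1) for 2 h. Residual virus was then removed and medium with graded compound concentrations was added, in duplicate. After 5 days at 37 °C, cells were ethanol-fixed and Giemsa-stained, and plaques were counted microscopically.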
# Human alphaherpesvirus 3 [3] = assay: Antiviral activity against Varicella-Zoster virus YS/R strain; assay type: functional, organism-based; details: Human alphaherpesvirus 3, YS/R; summary of the method: as §1
# Human betaherpesvirus 5 [4] = assay: Antiviral activity against human cytomegalovirus AD169 strain; assay type: functional, organism-based; details: Human betaherpesvirus 5, AD169
# Summary of the method: (§2)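 Virus was removed and medium with graded compound concentrations was added, in duplicate. After 7 days at 37 °C, cells were ethanol-fixed and Giemsa-stained, and cytopathogenicity was scored microscopically.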
# Human betaherpesvirus 5 [5] = assay: Antiviral activity against human cytomegalovirus Davis strain; assay type: functional, organism-based; details: Human betaherpesvirus 5, Davis; summary of the method: as §2
# HEL = assay: Cytotoxic activity against cultured human embryonic lung (HEL) cells; assay type: functional
# Summary of the method: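 HEL cells were seeded at 5 × 10³/well and grown for 24 h, then exposed to graded compound concentrations for 3 days at 37 °C. MCC was the lowest concentration giving microscopically visible alteration of cell morphology.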
EC50 (Human alphaherpesvirus 3 [1]),EC50 (Human alphaherpesvirus 3 [2]),EC50 (Human alphaherpesvirus 3 [3]),EC50 (Human betaherpesvirus 5 [4]),EC50 (Human betaherpesvirus 5 [5]),Compound,CC50 (HEL),MCC (HEL)
> 4.6 µM,4.6 µM,3.5 µM,> 4.6 µM,> 4.6 µM,CCCCCCCCCCC#Cc1cc2cn([C@@H]3O[C@H](CO)[C@@H](O)[C@H]3O)c(=O)nc2o1,44 µM,12 µM
≥ 39 µM,39 µM,19 µM,> 133 µM,> 53 µM,CCCCCCC#Cc1cc2cn([C@@H]3O[C@H](CO)[C@@H](O)[C@H]3O)c(=O)nc2o1,> 133 µM,≥ 133 µM
> 150 µM,> 150 µM,> 150 µM,> 150 µM,> 150 µM,CCCCCCCCCCC#Cc1cc2cn(C)c(=O)nc2o1,> 150 µM,> 150 µM
≥ 43 µM,34 µM,21 µM,> 53 µM,> 53 µM,CCCCCCC#Cc1cc2cn([C@@H]3O[C@H](CO)[C@@H](O)[C@@H]3O)c(=O)nc2o1,> 53 µM,133 µM
217 µM,> 87 µM,> 87 µM,> 217 µM,139 µM,CCCCC#Cc1cc2cn(C)c(=O)nc2o1,> 217 µM,≥ 217 µM
87 µM,≥ 135 µM,90 µM,> 150 µM,> 150 µM,CCCCC#Cc1cc2cn([C@H]3C[C@H](O)[C@@H](CO)O3)c(=O)nc2o1,> 150 µM,> 150 µM
> 144 µM,> 144 µM,63 µM,> 144 µM,> 144 µM,CCCCC#Cc1cc2cn([C@@H]3O[C@H](CO)[C@@H](O)[C@@H]3O)c(=O)nc2o1,> 144 µM,> 144 µM
2.7 µM,> 13 µM,6.5 µM,7.4 µM,7.6 µM,CCCCCCCCC#Cc1cc2cn([C@H]3C[C@H](O)[C@@H](CO)O3)c(=O)nc2o1,77 µM,52 µM
1.5 µM,25 µM,22 µM,21 µM,19 µM,CCCCCCC#Cc1cc2cn([C@H]3C[C@H](O)[C@@H](CO)O3)c(=O)nc2o1,138 µM,≥ 97 µM
> 175 µM,> 70 µM,> 175 µM,> 175 µM,> 175 µM,CCCCCCCCC#Cc1cc2cn(C)c(=O)nc2o1,> 175 µM,> 175 µM
≥ 5.7 µM,≥ 6 µM,2.5 µM,> 4.8 µM,> 4.8 µM,CCCCCCCCCCC#Cc1cc2cn([C@H]3C[C@H](O)[C@@H](CO)O3)c(=O)nc2o1,36 µM,30 µM
≥ 11 µM,11 µM,3.7 µM,> 12 µM,12 µM,CCCCCCCCC#Cc1cc2cn([C@@H]3O[C@H](CO)[C@@H](O)[C@@H]3O)c(=O)nc2o1,> 124 µM,49 µM
≥ 89 µM,> 77 µM,23 µM,31 µM,37 µM,CCCCCCC#Cc1cc2cn(C)c(=O)nc2o1,> 194 µM,194 µM
≥ 16 µM,> 12 µM,5.7 µM,> 12 µM,> 12 µM,CCCCCCCCCCC#Cc1cc2cn([C@@H]3O[C@H](CO)[C@@H](O)[C@@H]3O)c(=O)nc2o1,116 µM,46 µM
,,,,,Nc1nc2c(ncn2COCCO)c(=O)[nH]1 [ACYCLOVIR],> 889 µM,> 222 µM
> 12 µM,≥ 12 µM,6.2 µM,7.3 µM,≥ 9.3 µM,CCCCCCCCC#Cc1cc2cn([C@@H]3O[C@H](CO)[C@@H](O)[C@H]3O)c(=O)nc2o1,62 µM,49 µM
≥ 113 µM,144 µM,52 µM,> 144 µM,> 144 µM,CCCCC#Cc1cc2cn([C@@H]3O[C@H](CO)[C@@H](O)[C@H]3O)c(=O)nc2o1,> 144 µM,> 144 µM

Compound,EC50 (Human alphaherpesvirus 3 [1]),EC50 (Human alphaherpesvirus 3 [2]),EC50 (Human alphaherpesvirus 3 [3]),EC50 (Human betaherpesvirus 5 [4]),EC50 (Human betaherpesvirus 5 [5]),CC50 (HEL),MCC (HEL)
O=c1[nH]c(=O)n([C@H]2C[C@H](O)[C@@H](CO)O2)cc1/C=C/Br [BRIVUDINE],0.01 µM,≥ 99 µM,≥ 126 µM,,,> 150 µM,> 150 µM
Nc1nc2c(ncn2COC(CO)CO)c(=O)[nH]1 [GANCICLOVIR],,,,,8.7 µM,> 197 µM,> 197 µM
